Assay results reported in ChEMBL document CHEMBL4680078, “Inhibitors of the Cysteine Synthase CysM with Antibacterial Potency against Dormant Mycobacterium tuberculosis” (J Med Chem, 2016).
pKd: −log10 of the molar value. Calls of active or inactive are those of the source. No cut-off for these calls is given here.

Columns and labels:
[1] = Binding affinity to Mycobacterium tuberculosis CysM expressed in Escherichia coli strain BL21 (DE3) incubated for 5 mins by PLP fluorescence-based screening assay; conditions: for pKd: read-out: Kd
Outline: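 Binding measured by the rise in fluorescence emission of the enzyme-bound PLP cofactor on ligand binding, using recombinant CysM at 2 µM. Kd obtained by fitting the ligand concentration dependence to a 1:1 binding-site model. Affinities approaching sub-µM are limited by protein concentration.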

[2] = tested on: Mycobacterium tuberculosis; experiment: Inhibition of Mycobacterium tuberculosis CysM expressed in Escherichia coli strain BL21 (DE3) assessed as apparent first-order rate constant for the formation of the alpha-aminoacrylate intermediate at 100 uM incubated for 5 mins in presence of OPS by spectrophotometry
Outline: (§1)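 Orthogonal activity assay with recombinant CysM, following formation of the α-aminoacrylate intermediate in the first half-reaction with OPS. Apparent first-order rate constants (kobs) determined. Only residual activities below 20% are reliably quantified; >20% remaining activity is reported as a limit.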

[3] = Binding affinity to Mycobacterium tuberculosis CysM by ITC analysis
HepG2 = experiment: Cytotoxicity in human HepG2 cells assessed as reduction in cell viability at 10 uM incubated for 72 hrs by Cell-titer-Glo assay; format: cell-based; conditions: hepg2, 72 h
SH-SY5Y = experiment: Cytotoxicity in human SH-SY5Y cells assessed as reduction in cell viability at 10 uM incubated for 72 hrs by Cell-titer-Glo assay; format: cell-based
[4] = tested on: Mycobacterium tuberculosis; experiment: Antimycobacterial activity against Mycobacterium tuberculosis H37Rv grown under nutrient starvation condition assessed as reduction in nonreplicating cells count incubated for 7 days at 10 ug/ml; format: functional; conditions: for Activity: dose 10.0 µg/ml, time 7.0 day; for log(activity): dose 10 µg/ml, time 7 day
THP-1 = experiment: Cytotoxicity in human THP-1 cells assessed as reduction in cell viability at 10 uM incubated for 72 hrs by Cell-titer-Glo assay; format: cell-based; conditions: thp-1, 72 h
[5] = tested on: Mycobacterium tuberculosis; experiment: Inhibition of Mycobacterium tuberculosis CysM expressed in Escherichia coli strain BL21 (DE3) assessed as reduction in amino-acrylate intermediate formation by measuring residual enzyme activity at 100 uM incubated for 5 mins in presence of OPS by spectrophotometry; outline: as §1
[6] = tested on: Mycobacterium tuberculosis; experiment: Antimycobacterial activity against Mycobacterium tuberculosis H37Rv assessed as inhibition of microbial growth incubated for 5 days by alamar blue assay; format: functional; conditions: 120 h, time 5 day
J774.A1 = experiment: Cytotoxicity in mouse J774.A1 cells assessed as reduction in cell viability at 10 uM incubated for 72 hrs by Cell-titer-Glo assay; format: cell-based; conditions: j774.a1, 72 h
[7] = Binding affinity to Mycobacterium tuberculosis CysK1 by PLP fluorescence-based screening assay
[8] = tested on: Mycobacterium tuberculosis; experiment: Selectivity index, ratio of Kd for binding affinity to Mycobacterium tuberculosis CysK2 to Kd for binding affinity to Mycobacterium tuberculosis CysM expressed in Escherichia coli strain BL21 (DE3)
[9] = tested on: Mycobacterium tuberculosis; experiment: Selectivity index, ratio of Kd for binding affinity to Mycobacterium tuberculosis CysK1 to Kd for binding affinity to Mycobacterium tuberculosis CysM expressed in Escherichia coli strain BL21 (DE3)
[10] = molecular target: T1, Cystathionine beta-synthase (Homo sapiens) (UniProt P35520); experiment: (§2) Binding affinity to human CBS by PLP fluorescence-based screening assay
T1 sequence (whole entry): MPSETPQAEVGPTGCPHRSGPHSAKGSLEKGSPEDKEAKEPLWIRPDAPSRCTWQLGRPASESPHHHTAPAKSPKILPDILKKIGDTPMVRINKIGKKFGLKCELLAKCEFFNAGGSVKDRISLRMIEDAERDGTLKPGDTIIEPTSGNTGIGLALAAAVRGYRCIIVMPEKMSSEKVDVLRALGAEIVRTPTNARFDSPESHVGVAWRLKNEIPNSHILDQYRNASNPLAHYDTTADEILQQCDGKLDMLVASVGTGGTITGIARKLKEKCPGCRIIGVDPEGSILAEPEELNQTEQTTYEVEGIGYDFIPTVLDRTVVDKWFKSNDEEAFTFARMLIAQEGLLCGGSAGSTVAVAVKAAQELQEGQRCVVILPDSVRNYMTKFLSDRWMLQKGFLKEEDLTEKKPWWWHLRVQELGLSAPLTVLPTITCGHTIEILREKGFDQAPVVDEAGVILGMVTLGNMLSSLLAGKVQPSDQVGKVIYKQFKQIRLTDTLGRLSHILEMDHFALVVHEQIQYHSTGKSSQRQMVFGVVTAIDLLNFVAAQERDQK

[11] = Binding affinity to Mycobacterium tuberculosis CysK2 by PLP fluorescence-based screening assay
[12] = tested on: Mycobacterium tuberculosis; experiment: Bactericidal activity against Mycobacterium tuberculosis H37Rv grown under nutrient starvation condition assessed as reduction in nonreplicating cells count incubated for 7 days at 10 ug/ml in presence of 0.2 mM cysteine; format: functional, organism-based; conditions: dose 10.0 µg/ml, time 7.0 day
Outline: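 Nutrient-starved, nonreplicating H37Rv culture exposed to compound at 10 µg/ml alongside added L-cysteine (series 0.0, 0.05, 0.2, 0.5 mM) and an untreated control. Viable bacteria counted by most probable number (MPN) assay. Run in triplicate.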

[13] = Stability in presence of cysteine assessed as compound degradation incubated for 24 hrs by spectroscopy analysis; format: physicochemical
[14] = molecular target: T2, Cystathionine beta-synthase (Homo sapiens, UniProt P35520); experiment: as §2
T2 sequence (P35520 whole entry): T1 sequence (whole entry)

[15] = Selectivity index, ratio of Kd for binding affinity to human CBS to Kd for binding affinity to Mycobacterium tuberculosis CysM expressed in Escherichia coli strain BL21 (DE3)
[16] = Stability in presence of cysteine assessed as compound degradation incubated for 24 hrs by mass-spectrometry; format: physicochemical
[17] = Stability in presence of cysteine assessed as compound degradation incubated for 24 hrs by HPLC analysis; format: physicochemical

## O=C(NCc1ccc(Cl)c(Cl)c1)Nc1cccc(C(=O)O)c1
[1]
  pKd: < 3.52
[2]
  K: > 20 min⁻¹

## O=C(Nc1ccc(Cl)cc1)Nc1cccc(C(=O)O)c1
[3]
  pKd: 5.47
HepG2
  Activity: Non-Toxic
SH-SY5Y
  Activity: Non-Toxic
[4]
  Activity: inactive
THP-1
  Activity: Non-Toxic
[5]
  Activity: 0.6%
[6]
  MIC: 21.5 µM
J774.A1
  Activity: Non-Toxic
[2]
  K: 0.24 min⁻¹

## O=C(O)c1cccc(NC(=S)Nc2ccc(Cl)cc2)c1
[1]
  pKd: < 3.52
[2]
  K: > 20 min⁻¹

## O=C(Nc1cccc(-c2nnn[nH]2)c1)Nc1ccc(Cl)c(Cl)c1
[1]
  Kd: Not Active
[2]
  K: > 20 min⁻¹

## O=C(Nc1cccc(C(=O)O)c1)Nc1cccc(-c2ccccc2)c1
HepG2
  Activity: Non-Toxic
[1]
  pKd: 5.77
[7]
  pKd: 4.01
SH-SY5Y
  Activity: Non-Toxic
[8]
  Ratio: 15
[9]
  Ratio: > 80
THP-1
  Activity: Non-Toxic
[10]
  Activity: inactive
[11]
  pKd: 4.65
[5]
  Activity: 0.6%
[6]
  MIC: 18.8 µM
J774.A1
  Activity: Non-Toxic
[2]
  K: 0.24 min⁻¹

## O=C(Nc1ccccc1)Nc1cccc(C(=O)O)c1
[1]
  pKd: 4.89
[5]
  Activity: 2.6%
[2]
  K: 1.02 min⁻¹

## COc1ccc(NC(=O)Nc2cccc(C(=O)O)c2)cc1
[1]
  pKd: 4.95
[4]
  Activity: inactive
[5]
  Activity: 9.9%
[6]
  MIC: 21.8 µM
[2]
  K: 3.84 min⁻¹

## O=C(Nc1cccc(C(=O)O)c1)Nc1ccc(Cl)c(Cl)c1
[3]
  pKd: 6.49
HepG2
  Activity: Non-Toxic
[7]
  pKd: 3.62
SH-SY5Y
  Activity: Non-Toxic
[4]
  log(activity): 3
[8]
  Ratio: 15
[9]
  Ratio: > 80
THP-1
  Activity: Non-Toxic
[12]
  Activity: inactive
[13]
  Stabilty: Unstable
[14]
  pKd: 4.03
[11]
  pKd: 4.52
[15]
  Ratio: 300
[16]
  Stabilty: Unstable
[17]
  Stabilty: Unstable
[5]
  Activity: 0.3%
[6]
  MIC: 9.6 µM
J774.A1
  Activity: Non-Toxic
[2]
  K: 0.1 min⁻¹

## Cc1ccc(NC(=O)Nc2cccc(C(=O)O)c2)cc1
[1]
  pKd: 5.10
[5]
  Activity: 4.9%
[6]
  MIC: 23.1 µM
[2]
  K: 1.92 min⁻¹

## O=C(Nc1ccc([N+](=O)[O-])cc1)Nc1cccc(C(=O)O)c1
[1]
  pKd: 4.98
[4]
  Activity: inactive
[5]
  Activity: 5.7%
[6]
  MIC: 20.7 µM
[2]
  K: 2.22 min⁻¹

## NNC(=O)c1ccncc1 [ISONIAZID]
[4]
  log(activity): 1
[6]
  MIC: 0.4 µM

## O=C(Nc1cccc(-c2ccccc2)c1)Nc1ccc(C(=O)O)c(O)c1
[1]
  pKd: 5.35
[4]
  log(activity): 3
[12]
  Activity: inactive
[5]
  Activity: 1.2%
[6]
  MIC: 2.2 µM
[2]
  K: 0.48 min⁻¹

## CO[C@H]1/C=C/O[C@@]2(C)Oc3c(C)c(O)c4c(O)c(c(/C=N/N5CCN(C)CC5)c(O)c4c3C2=O)NC(=O)/C(C)=C\C=C\[C@H](C)[C@H](O)[C@@H](C)[C@@H](O)[C@@H](C)[C@H](OC(C)=O)[C@@H]1C [RIFAMPIN]
[6]
  MIC: 0.5 µM

## O=C(Nc1ccc(-c2cccc(Cl)c2Cl)cc1)Nc1cccc(C(=O)O)c1
HepG2
  Activity: Non-Toxic
SH-SY5Y
  Activity: Non-Toxic
THP-1
  Activity: Non-Toxic
J774.A1
  Activity: Non-Toxic

## O=C(Nc1ccc(C(=O)O)c(O)c1)Nc1ccc(Cl)c(Cl)c1
[1]
  Kd: Not Active
[2]
  K: > 20 min⁻¹

## O=C(Nc1cccc(-c2ccccc2)c1)Nc1ccc(O)c(C(=O)O)c1
[3]
  pKd: 5.66
HepG2
  Activity: Non-Toxic
SH-SY5Y
  Activity: Non-Toxic
THP-1
  Activity: Non-Toxic
[5]
  Activity: 0.6%
J774.A1
  Activity: Non-Toxic
[2]
  K: 0.23 min⁻¹

## O=C(Nc1ccc(Cl)c(Cl)c1)Nc1ccc(O)c(C(=O)O)c1
[1]
  Kd: Not Active
[2]
  K: > 20 min⁻¹

## CC(=O)c1ccc(NC(=O)Nc2cccc(C(=O)O)c2)cc1
[1]
  pKd: 3.96
[2]
  K: > 20 min⁻¹

## O=C(O)c1cccc(NS(=O)(=O)c2ccc(Cl)c(Cl)c2)c1
[1]
  Kd: Not Active
[2]
  K: > 20 min⁻¹

## Cc1ccc(C(=O)Nc2cccc(C(=O)O)c2)cc1
[1]
  Kd: Not Active
[2]
  K: > 20 min⁻¹

## O=C(Nc1ccc(Br)cc1)Nc1cccc(C(=O)O)c1
[3]
  pKd: 5.85
HepG2
  Activity: Non-Toxic
SH-SY5Y
  Activity: Non-Toxic
[4]
  Activity: inactive
THP-1
  Activity: Non-Toxic
[5]
  Activity: 1.2%
[6]
  MIC: 18.6 µM
J774.A1
  Activity: Non-Toxic
[2]
  K: 0.48 min⁻¹

## O=C(Nc1ccc(Cl)c(Cl)c1)Nc1ccc(C(=O)O)cc1O
[1]
  Kd: Not Active
[2]
  K: > 20 min⁻¹
